# Experimental data pooled from the literature.
# Each line is one published result; the experiments were not run side by side.
# Cell line: A549
# Observed: cell growth or viability
Compound,method,time,IC50 [µM]
CC(=O)O[C@H]1C(=O)[C@@]2(C)[C@H]([C@H](OC(=O)c3ccccc3)[C@]3(O)C[C@H](OC(=O)[C@H](O)[C@@H](NC(=O)c4ccccc4)c4ccccc4)C(C)=C1C3(C)C)[C@]1(OC(C)=O)CO[C@@H]1C[C@@H]2O,SRB,,0.0025
COc1cc2ncnc(Nc3ccc(F)c(Cl)c3)c2cc1NC(=O)N/N=C/c1cccn1CCCN1CCOCC1,MTT,72 h,1.86
CC(C)(C)NC(=O)NNC(=O)c1ccc(Nc2nccc(-c3ccc(Cl)cc3)n2)cc1,MTT,,19.5
Cc1nc(Nc2ncc(C(=O)Nc3c(C)cccc3Cl)s2)cc(N2CCN(CCO)CC2)n1,MTT,48 h,11.8
Brc1ccc(Nc2nc(N/N=C\c3c[nH]c4ccccc34)nc(Nc3ccccc3)n2)cc1,SRB,72 h,11.6
O=C(N/N=C1\C(=O)N(c2ccccc2)c2ccccc21)c1cc2ccccc2[nH]1,,,2.41
O=C(N/N=C/c1cccn1CCCN1CCCCC1)Nc1cc2c(Nc3ccc(F)c(Cl)c3)ncnc2cc1O[C@H]1CCOC1,MTT,72 h,2.44
COc1cccc(NC(=O)CN2C(=O)/C(=C/c3ccc(F)cc3)SC2=S)c1,MTT,,14.4
Cn1c(=O)c2c(ncn2Cc2nnc(SCC(=O)Nc3ccc(Cl)c(Cl)c3)n2-c2ccccc2)n(C)c1=O,MTT,,80.6
Oc1ncnc2cc(Nc3nc(-c4ccccc4)cs3)ccc12,MTT,,24.7
C=CC(=O)Nc1cc(Nc2nc(N3CCc4sccc4C3)c3cccnc3n2)c(OC)cc1N1CCOCC1,MTT,,> 50
Cc1ccc(C)n1-c1ccc(C(=O)NNC=O)cc1,MTT,72 h,219
COc1cc([C@@H]2c3cc4c(cc3[C@@H](O[C@@H]3O[C@@H]5CO[C@@H](C)O[C@H]5[C@H](O)[C@H]3O)[C@H]3COC(=O)[C@H]23)OCO4)cc(OC)c1O,fluorescence,48 h,4.1
CCC(=O)Nc1cc(Nc2nc(N3CCOCC3)c3sccc3n2)c(OC)cc1N(C)CCN(C)C,MTT,,> 50
COc1ccccc1/C=C/CNCC(O)COc1ccncc1 (stereo not shown),CCK-8,72 h,> 100
OCc1ccc2c(c1C#Cc1ccc(O)cc1)C(c1ccc(O)cc1)(c1ccc(O)cc1)c1cc(O)ccc1-2,MTT,48 h,> 50
CCN(CC)C(=S)NC(=O)c1ccc2ccccc2c1,,48 h,4.76
COc1c(C)cnc(COc2ccc(NC(=O)Nc3ccc(F)cc3)cc2)c1C,MTT,72 h,13.2
C=CC(=O)Nc1cc(Nc2nc(N3CCc4sccc4C3)c3cccnc3n2)c(OC)cc1N1CCN(CC)CC1,MTT,,1.42
CC1=C(O)C(=O)C=C2C1=CC=C1[C@@]2(C)CC[C@@]2(C)[C@@H]3C[C@](C)(C(=O)OCCO)CC[C@]3(C)CC[C@]12C,MTT,48 h,3.19
COCCCOc1ccnc(COc2ccc(NC(=O)Nc3cccc(C(F)(F)F)c3)cc2)c1C,MTT,72 h,4.38
COc1ccccc1/C=C/CNCC(O)COc1ccc2ccccc2c1 (stereo not shown),CCK-8,72 h,17.1
